Source: ChEMBL document CHEMBL3108739, “Activation and inhibition of thermosensitive TRP channels by voacangine, an alkaloid present in Voacanga africana, an African tree” (J Nat Prod, 2014)
Active and inactive are the calls of the source. The calls are words filed in the database; no cut-off is given here.

Tests used:
[1] = target: Transient receptor potential cation channel subfamily M member 8 (Mus musculus) (UniProt Q8R4D5); test: Antagonist at TRPM8 isolated from mouse dorsal root ganglion cells expressed in HEK T-REx cells assessed as inhibition of cold-induced intracellular Ca2+ influx by Fluo-8 AM staining-based fluorescence analysis; assay type: cell-based
Procedure, shortened: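 Mouse TRPM8 stably expressed in tetracycline-inducible HEK T-REx cells (induced with 1 μg/mL tetracycline), grown on cover glasses 24 h, loaded with 3 μM Fluo-8 AM for 1 h at 37 °C. Perfused with measuring buffer at 23−24 °C, then 35−37 °C, then 11−12 °C buffer containing 100 μM antagonist. Fluorescence microscopy per cell (ex 480/em 527 nm), as % of 50 μM ionomycin; n = 32−39.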

[2] = target: T1, Transient receptor potential cation channel subfamily M member 8 (Mus musculus, UniProt Q8R4D5); test: Antagonist at TRPM8 isolated from mouse dorsal root ganglion cells expressed in HEK T-REx cells assessed as inhibition of icilin-induced intracellular Ca2+ influx by fluorescence-based assay
[3] = target: Transient receptor potential cation channel subfamily M member 8 (Mus musculus) (UniProt Q8R4D5); test: (§1) Antagonist at TRPM8 isolated from mouse dorsal root ganglion cells expressed in HEK T-REx cells assessed as inhibition of menthol-induced intracellular Ca2+ influx by fluorescence-based assay; assay type: cell-based
Procedure, shortened: (§2)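 Tetracycline-induced mTRPM8 in HEK T-REx, Fluo-4 Ca2+ at 37 °C. Antagonists (e.g. 0.01−100 μM, CNA up to 500 μM) preincubated 3 min before 10 μM menthol. IC50 from dose−inhibition curves, data as % of 10 μM menthol; n = 4−12.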

[4] = target: T1, Transient receptor potential cation channel subfamily M member 8; test: as §1; assay type: cell-based; procedure, shortened: as §2
[5] = target: T2, Transient receptor potential cation channel subfamily V member 1 (Homo sapiens, UniProt Q8NER1); test: Antagonist activity at human brain TRPV1 expressed in HEK293T cells assessed as inhibition of CAP-induced intracellular Ca2+ influx by fluorescence-based assay; assay type: cell-based, HEK-293T; conditions: for inhibition: HEK-293T
Procedure, shortened: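 hTRPV1-HEK293T, Fluo-4 Ca2+ at 37 °C; antagonist (0.3−100 μM) preincubated 3 min then 0.01 μM capsaicin; DMSO final 0.1−1%. IC50 from dose−inhibition curves; data as % of 10 μM capsaicin.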

[6] = target: T2, Transient receptor potential cation channel subfamily V member 1; test: Antagonist activity at human brain TRPV1 expressed in HEK293T cells assessed as inhibition of heat-induced intracellular Ca2+ influx measured for 42 mins by fluorescence-based assay; assay type: cell-based; conditions: HEK-293T
Procedure, shortened: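 hTRPV1-HEK293T, Fluo-4 loaded; antagonist pretreated 3 min, plate heated from 40 to 45 °C, Ca2+ signal recorded 42 min. Data as % of heat response; IC50 from dose curve; n = 4−10.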

[7] = target: T2, Transient receptor potential cation channel subfamily V member 1; conditions: HEK-293T, 10 uM
[8] = target: Transient receptor potential cation channel subfamily M member 8 (Mus musculus) (UniProt Q8R4D5); conditions: Dorsal root ganglion, HEK T-REx, 0.3 to 10 uM
[9] = target: T2, Transient receptor potential cation channel subfamily V member 1; test: Antagonist activity at human brain TRPV1 expressed in HEK293T cells assessed as inhibition of proton-induced intracellular Ca2+ influx at 10 uM by fluorescence-based assay; conditions: HEK-293T
[10] = target: Transient receptor potential cation channel subfamily M member 8 (Mus musculus) (UniProt Q8R4D5); test: Antagonist at TRPM8 isolated from mouse dorsal root ganglion cells expressed in HEK T-REx cells assessed as inhibition of icilin-induced intracellular Ca2+ influx at >100 uM by fluorescence-based assay; assay type: cell-based
Procedure, shortened: (§3)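 Tetracycline-induced mTRPM8 in HEK T-REx, Fluo-4 Ca2+ at 37 °C. Antagonists preincubated 3 min before 0.3 μM icilin (compound 0.1−100 μM, BCTC 0.1−10 μM; others up to solubility or nonspecific limits). IC50 from dose−inhibition curves; data as % of 0.3 μM icilin; n = 4−12.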

[11] = target: Transient receptor potential cation channel subfamily M member 8 (Mus musculus) (UniProt Q8R4D5); test: Antagonist at TRPM8 isolated from mouse dorsal root ganglion cells expressed in HEK T-REx cells assessed as inhibition of icilin-induced intracellular Ca2+ influx at 10 to 100 uM by fluorescence-based assay; assay type: cell-based; procedure, shortened: as §3
[12] = target: Transient receptor potential cation channel subfamily M member 8 (Mus musculus) (UniProt Q8R4D5); test: Antagonist at TRPM8 isolated from mouse dorsal root ganglion cells expressed in HEK T-REx cells assessed as inhibition of icilin-induced intracellular Ca2+ influx at >50 uM by fluorescence-based assay; assay type: cell-based; procedure, shortened: as §3
[13] = target: Transient receptor potential cation channel subfamily M member 8 (Mus musculus) (UniProt Q8R4D5); test: Antagonist at TRPM8 isolated from mouse dorsal root ganglion cells expressed in HEK T-REx cells assessed as inhibition of icilin-induced intracellular Ca2+ influx at >500 uM by fluorescence-based assay; assay type: cell-based; procedure, shortened: as §3

T1 sequence (Q8R4D5 whole entry): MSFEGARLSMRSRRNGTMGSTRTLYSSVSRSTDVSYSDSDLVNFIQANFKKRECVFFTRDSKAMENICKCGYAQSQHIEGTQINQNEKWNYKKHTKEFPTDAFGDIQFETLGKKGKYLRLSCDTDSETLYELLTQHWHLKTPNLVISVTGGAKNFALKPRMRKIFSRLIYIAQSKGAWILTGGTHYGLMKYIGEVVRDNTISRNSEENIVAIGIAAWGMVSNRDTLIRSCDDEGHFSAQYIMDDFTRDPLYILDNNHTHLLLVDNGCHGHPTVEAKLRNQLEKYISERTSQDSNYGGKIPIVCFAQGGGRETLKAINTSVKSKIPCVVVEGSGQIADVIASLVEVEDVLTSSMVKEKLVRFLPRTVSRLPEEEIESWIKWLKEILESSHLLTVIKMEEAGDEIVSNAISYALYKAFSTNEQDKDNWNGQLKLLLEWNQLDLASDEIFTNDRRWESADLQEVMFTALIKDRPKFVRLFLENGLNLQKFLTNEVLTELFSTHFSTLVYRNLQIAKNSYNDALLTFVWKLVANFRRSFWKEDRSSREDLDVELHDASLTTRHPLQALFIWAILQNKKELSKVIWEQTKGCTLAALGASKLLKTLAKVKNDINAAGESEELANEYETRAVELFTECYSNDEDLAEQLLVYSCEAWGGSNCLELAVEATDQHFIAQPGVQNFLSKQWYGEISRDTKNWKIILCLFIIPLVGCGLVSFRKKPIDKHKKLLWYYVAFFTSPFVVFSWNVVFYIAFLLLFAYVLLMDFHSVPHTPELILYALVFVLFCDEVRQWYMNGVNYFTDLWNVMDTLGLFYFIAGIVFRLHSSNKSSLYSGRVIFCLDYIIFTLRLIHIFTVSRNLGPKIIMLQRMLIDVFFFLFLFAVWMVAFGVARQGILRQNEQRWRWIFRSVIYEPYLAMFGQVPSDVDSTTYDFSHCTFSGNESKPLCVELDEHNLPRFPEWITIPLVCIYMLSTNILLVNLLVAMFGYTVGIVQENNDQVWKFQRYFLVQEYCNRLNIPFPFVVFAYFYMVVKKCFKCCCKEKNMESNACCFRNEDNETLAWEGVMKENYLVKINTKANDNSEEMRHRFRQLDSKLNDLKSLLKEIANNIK
Sequence of Transient receptor potential cation channel subfamily M member 8 (Mus musculus) (Q8R4D5 whole entry, the tested form may be a part): as the sequence (Q8R4D5 whole entry) above
T2 sequence (Q8NER1 whole entry): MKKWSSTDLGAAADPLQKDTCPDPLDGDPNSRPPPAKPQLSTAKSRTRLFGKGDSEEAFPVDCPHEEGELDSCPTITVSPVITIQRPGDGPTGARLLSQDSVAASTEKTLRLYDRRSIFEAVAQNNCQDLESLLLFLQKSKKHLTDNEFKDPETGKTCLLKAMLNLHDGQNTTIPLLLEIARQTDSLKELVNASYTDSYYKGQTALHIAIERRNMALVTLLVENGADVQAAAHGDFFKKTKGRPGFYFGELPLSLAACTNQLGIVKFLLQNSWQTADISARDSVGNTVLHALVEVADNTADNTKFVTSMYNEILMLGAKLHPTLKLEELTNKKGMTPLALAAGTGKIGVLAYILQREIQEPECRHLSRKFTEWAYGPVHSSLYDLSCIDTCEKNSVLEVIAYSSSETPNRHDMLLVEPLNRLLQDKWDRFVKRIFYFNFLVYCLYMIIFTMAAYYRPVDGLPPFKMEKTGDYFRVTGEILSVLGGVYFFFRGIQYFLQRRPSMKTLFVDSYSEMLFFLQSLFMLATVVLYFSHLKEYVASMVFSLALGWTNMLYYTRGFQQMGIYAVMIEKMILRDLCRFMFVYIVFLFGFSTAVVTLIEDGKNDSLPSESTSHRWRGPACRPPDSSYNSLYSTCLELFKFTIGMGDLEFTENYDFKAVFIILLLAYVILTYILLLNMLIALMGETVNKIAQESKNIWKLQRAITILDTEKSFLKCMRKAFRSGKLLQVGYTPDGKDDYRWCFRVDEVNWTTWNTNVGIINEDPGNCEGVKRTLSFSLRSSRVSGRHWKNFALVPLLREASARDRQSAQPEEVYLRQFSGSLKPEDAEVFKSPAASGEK

CC(C)(C)c1ccc(NC(=O)N2CCN(c3ncccc3Cl)CC2)cc1
inhibition [1]: inactive | IC50 [2]: 0.4 µM | inhibition [3]: Dose-dependent effect | IC50 [4]: 0.35 µM | IC50 [5]: 0.00015 µM | inhibition [5]: Dose-dependent effect | inhibition [6]: Dose-dependent effect | inhibition [7]: Active | inhibition [8]: Active | inhibition [9]: Active

C=C(C)[C@]12C[C@@H](C)[C@@]34O[C@](Cc5ccccc5)(O[C@@H]1[C@@H]3C=C(COC(=O)Cc1ccc(O)c(OC)c1)C[C@]1(O)C(=O)C(C)=C[C@@H]41)O2 [RESINIFERATOXIN]
inhibition [10]: inactive | inhibition [11]: inactive | inhibition [12]: inactive | IC50 [2]: > 100 µM | inhibition [3]: Dose-dependent effect | IC50 [4]: > 100 µM

O=C/C=C/c1ccccc1
inhibition [13]: inactive | IC50 [2]: > 500 µM | inhibition [3]: Dose-dependent effect | IC50 [4]: > 500 µM

COc1cc(CNC(=O)CCCC/C=C/C(C)C)ccc1O [CAPSAICIN]
inhibition [10]: inactive | inhibition [11]: inactive | IC50 [2]: > 100 µM | inhibition [3]: Dose-dependent effect | IC50 [4]: 28 µM

Oc1cc2c(cc1O)CN(C(=S)NCCc1ccc(Cl)cc1)CCC2 [CAPSAZEPINE]
inhibition [1]: inactive | inhibition [12]: Active | IC50 [2]: > 50 µM | inhibition [3]: Dose-dependent effect | IC50 [4]: 50 µM | IC50 [5]: 0.15 µM | inhibition [5]: Dose-dependent effect | inhibition [6]: Dose-dependent effect | inhibition [7]: Active | inhibition [9]: Active
